# Sampled rows, rich in hits. Any-hit rate of the full collection: about 4.3%.
# TAAR1 antag: human TAAR1 antagonism; Q96RJ0; CHO RD-HGA16 TAAR1, Fluo-8 calcium fluorescence, antagonist; inhibition, % at 3 µM; hit rate 1.5% among 360,000; AID 624466;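 active = inhibition above a per-plate cutoff, the mean inhibition of test compounds on that plate plus 3 SD, cut at about 49% in these data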;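 also: 0% = DMSO plus EC80 beta-PEA response and 100% = DMSO alone without agonist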
#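 System: RD-HGA16 CHO cells with stable hTAAR1 and Gα16 | Probe or stimulus: EC80 β-phenethylamine stimulus | Dosing: 3 µM, single point | Times: Dye loading 75 min at 37 °C, then 30 min room temperature | Measured by: Fluo-8 calcium-sensitive fluorescence | Read-out basis: % inhibition of agonist calcium response | Replicates: n of 1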
# TAAR1 ag: human TAAR1 agonism. Q96RJ0. activation, % at 3 µM. hit rate 0.99% among 360,000. CHO RD-HGA16 TAAR1, Fluo-8 calcium fluorescence; vehicle wells 0%, saturating PEA agonist 100%;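 active = activation above the mean activation of all test compounds in the run plus 3 SD, cut at about 38% in these data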
#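 Test system: RD-HGA16 (CHO) cells co-expressing Gα16 and hTAAR1 / Benchmarks: DMSO vehicle as 0%, PEA at EC100 as 100% / Repeats: no replicates (n 1) / Measure: % activation from peak over basal fluorescence ratio, DMSO-to-PEA scaled / Timing: 17-24 h plating, Fluo-8 75 min 37 °C, 30 min RT / Technique: kinetic Fluo-8 calcium fluorescence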
# GalR3 antag: human GalR3 antagonism; HEK293 GalR3-CNG cAMP membrane potential fluorescence; galR3 body fused to GalR1 C-terminus; AID 651719; O60755; hit rate 0.44% among 360,000; inhibition, % at 3 µM;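 active = inhibition above the screen-wide average plus 3 SD, cut at about 13% in these data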;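 also: forskolin and galanin both at EC90 stimulate the cells; cAMP rise reported by CNG channel membrane potential dye signal; 0% = forskolin plus galanin with DMSO and 100% = forskolin alone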
# OX1R antag-1: human HCRTR1 antagonism; inhibition, % at 5 µM; CHO/OX1R cells, Fluo-8 calcium fluorescence, orexin A; O43613; hit rate 0.43% among 330,000;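 active = inhibition above its plate's threshold, mean inhibition of all tested compounds on the plate plus 3 SD, cut at about 37% in these data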;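 also: 0% = orexin A challenge wells and 100% = SB-334867-A antagonist wells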
# Target sequence (O43613 whole entry, looked up): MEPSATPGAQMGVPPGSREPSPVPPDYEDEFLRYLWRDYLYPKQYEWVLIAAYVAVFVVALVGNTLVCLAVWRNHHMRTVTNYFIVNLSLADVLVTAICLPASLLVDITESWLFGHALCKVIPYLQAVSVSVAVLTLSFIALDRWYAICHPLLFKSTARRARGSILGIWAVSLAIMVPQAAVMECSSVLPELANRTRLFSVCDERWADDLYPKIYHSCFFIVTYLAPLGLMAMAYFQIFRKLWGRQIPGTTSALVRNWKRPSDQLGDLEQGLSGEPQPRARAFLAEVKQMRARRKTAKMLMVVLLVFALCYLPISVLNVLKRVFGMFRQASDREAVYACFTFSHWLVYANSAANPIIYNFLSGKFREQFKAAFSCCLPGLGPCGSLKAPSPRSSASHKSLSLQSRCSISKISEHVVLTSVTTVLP
# OX1R antag-2: blocks the human orexin 1 receptor. inhibition, % at 6.6 µM. AID 485270. hit rate 1.8% among 330,000. O43613. OX1R-expressing cells, FRET antagonist read-out; in the data active = inhibition mostly above about 38%, no sharp cut-off; inactive = mostly below about 40%;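 also: 0% = agonist challenge alone and 100% = reference antagonist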
# CHO parental Ca: signal in parental CHO cells, OX1R antagonist counter-screen; parental CHO-K1, ATP-induced calcium, Fluo-8 fluorescence; inhibition, % at 5.6 µM; hit rate 0.63% among 330,000;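 active = inhibition above that plate's mean sample inhibition plus 3 SD, cut at about 26% in these data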;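 also: 0% = ATP-challenged DMSO wells and 100% = DMSO wells without ATP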
#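 Test system: parental CHO cells; detection: calcium-sensitive Fluo-8 fluorescence; evaluation: percent inhibition of calcium signal; also added: ATP as calcium-mobilizing challenge; repeats: one well per compound; control set: ATP-challenged DMSO wells low, unchallenged DMSO wells high; compound: single nominal dose of 5.6 µM per compound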
# nonsel antag count: nonselective antagonism, TAAR1 counter-screen; shares compounds with TAAR1 antag; counterscreen cell line, calcium fluorescence, antagonist mode; inhibition, % at 3 µM; hit rate 77% among 2,400; in the data active = inhibition above about 22%;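 also: CHO-Ga16 host cells stimulated with ATP at an EC80 level; 0% = agonist EC80 plus vehicle and 100% = vehicle without agonist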
# TAAR1 antag conf: human TAAR1 antagonism, confirmed. AID 651785. TAAR1-expressing cells, fluorescence antagonist read-out. shares compounds with TAAR1 antag. hit rate 40% among 2,400. inhibition, % at 3 µM; in the data active = inhibition above about 49%;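 also: CHO-Ga16 host cells challenged with agonist PEA near its EC80; 0% = agonist at EC80 plus vehicle and 100% = vehicle with no agonist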
# Ga16 ag counter: nonselective Ga16 agonism, counter-screen; shares compounds with TAAR1 antag; Ga16-expressing cells, calcium fluorescence, agonist counterscreen; activation, % at 3 µM; hit rate 18% among 2,400; AID 651953; in the data active = activation above about 12%;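 also: 0% = vehicle wells and 100% = saturating stimulus response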
# TAAR1 ag counter: activates human TAAR1 in antagonist counter-screen | shares compounds with TAAR1 antag | hTAAR1 cell line, fluorescence activation, agonist mode | activation, % at 3 µM | hit rate 2% among 2,400 | AID 651955; in the data active = activation above about 37%;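 also: CHO cells stably expressing TAAR1 with calcium dye readout; 0% = DMSO vehicle and 100% = full agonist response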
# * = called active by the depositor; x = no result given.
SMILES,TAAR1 antag,TAAR1 ag,GalR3 antag,OX1R antag-1,OX1R antag-2,CHO parental Ca,nonsel antag count,TAAR1 antag conf,Ga16 ag counter,TAAR1 ag counter
Cc1cc(C)c(OCCCNCc2ccccc2)c(Br)c1,2,16,-4,-18,7,7,x,x,x,x
O=C(O)C1CCN(S(=O)(=O)c2cccc3nsnc23)CC1,-11,3,-6,-10,33,-8,x,x,x,x
Cc1ccccc1C(=O)N[C@H](C(=O)N1CCC[C@H]1C(=O)NCCc1ccccc1Cl)C1CCCCC1,24,16,-5,x,x,x,x,x,x,x
CC(C)C(C)NC(=O)Cn1cnc2c(oc3ccccc32)c1=O (configuration not stated),-1,2,-9,6,3,-7,x,x,x,x
Cc1ccc(NC(=O)C(C)c2ccc(-c3ccccc3)c(F)c2)c(C)c1 (configuration not stated),54*,19,-1,-24,11,0,18,22,3,4
O=C(COC(=O)C(CO)NS(=O)(=O)c1ccc(Br)cc1)Nc1ccc2c(c1)OCCO2 (configuration not stated),-4,4,-4,-15,6,-3,x,x,x,x
OC[C@@H]1CN(Cc2ccc(F)cc2)C[C@H](n2cnc3c(N4CCN(c5ccccc5)CC4)ncnc32)O1,64*,10,-6,x,x,x,36*,55*,18*,20
COCCn1ccc2c(OCC(=O)Nc3ccccc3OC)cccc2c1=O,58*,8,-1,-23,34,-18,27*,41,8,5
COc1ccc(-c2[nH]c3ccccc3c2SCCNC(=O)c2ccccc2)cc1,70*,2,x,-9,29,1,23*,41,5,5
CN(C)c1ccc(C(C(=O)NCC2CCCO2)N(Cc2ccccc2)C(=O)c2snc(C(N)=O)c2N)cc1 (configuration not stated),65*,22,-11,-14,16,-14,33*,57*,13*,16
CCC(C)Sc1cccc(-c2nc3ccc(C)cn3c2NCc2ccccc2)c1 (configuration not stated),91*,13,-7,61*,44,49*,45*,76*,9,12
O=C(NN1CCOCC1)c1cc(-c2cccs2)nc2ccccc12,-10,7,0,-23,12,-13,x,x,x,x
O=C1N[C@@H](c2ccccc2)COC(=O)[C@H](Cc2ccc(F)cc2)CC/C=C/C[C@H]1CC(=O)N(CCO)Cc1ccccc1,61*,15,-7,-7,4,-17,32*,47,13*,13
O=C(NCCc1ccccc1)c1cc(-c2ccccc2)c(N2CCOCC2)s1,16,-1,-4,-10,27,-11,x,x,x,x
Cc1cc(C)cc(NC(=O)c2ccc([N+](=O)[O-])o2)c1,7,5,-6,x,x,x,x,x,x,x
CC(C)(C)OC(=O)C[C@H]1C/C=C\C[C@@H](CC(=O)N[C@@H](CO)Cc2ccccc2)C(=O)N2CCC[C@@H]2COC1=O,13,3,-3,-5,6,-12,x,x,x,x
CCN1CCN(C(C)CCc2ccccc2)CC1 (configuration not stated),-7,2,-3,-8,18,-8,x,x,x,x
COc1ccc(CCNC(=O)C(=O)NCC2OCCN2C(=O)c2ccc(Cl)cc2)cc1 (configuration not stated),60*,12,0,-38,24,-23,22*,37,8,12
COCc1ccc(C(=O)Nc2cccc(S(=O)(=O)N(C)c3ccccc3)c2)cc1,53*,10,-8,-19,15,-2,32*,38,8,5
COc1ccc(-n2nc(C(=O)NCC(=O)Nc3cccc(Cl)c3)c3ccccc3c2=O)cc1OC,55*,20,-11,-14,16,-15,25*,48,10,11
Cc1nn2c(CN(C(=O)CN3CCOCC3)c3ccccc3)nnc2c2ccccc12,27,-1,6,-10,15,-8,x,x,x,x
Cc1ccnc(NS(=O)(=O)c2ccccc2)c1,-3,7,-11,-17,6,-8,x,x,x,x
Cc1ccc(CNC(=O)c2ccccc2SCC(=O)NCC2CCCCC2)cc1,63*,12,-2,-21,9,-7,26*,45,9,7
CC(C)[C@H](NS(=O)(=O)c1ccccc1)C(=O)OCC(=O)NC(=O)NC1CCCCC1,6,4,-5,-15,6,-12,x,x,x,x
Cc1cc(C)cc(NC(=O)CSc2nnc(-c3cc(C)[nH]n3)n2N)c1,-12,4,1,-6,1,-11,x,x,x,x
C[C@H](CO)N1C[C@H](C)[C@@H](CN(C)C(=O)Oc2ccccc2)OCc2cn(nn2)CCCC1=O,-7,7,-2,x,x,x,x,x,x,x
COc1ccc(-c2cc(C(=O)Nc3ccccc3N3CCOCC3)c3ccccc3n2)cc1OC,59*,6,-4,-22,42,2,24*,45,6,3
CCNC(=O)c1ccccc1NC(=O)c1cccc(S(=O)(=O)N2CCC(C)CC2)c1,59*,12,-3,-16,21,-25,33*,45,9,4
CCN(CC)C(=O)CSc1nnc(SC(C)C(=O)NC2CC2)s1 (configuration not stated),2,2,-4,1,17,-5,x,x,x,x
